ChEMBL document CHEMBL3297654, “Synthesis, antimicrobial and cytotoxic activities, and structure-activity relationships of gypsogenin derivatives against human cancer cells” (Eur J Med Chem, 2014)
In brackets after ≈: the same amount, converted by molar mass. Activity calls are given as the source filed them. No cut-off for these calls is given here.

Legend:
HT-29 [1] = assay: Antiproliferative activity against human HT-29 cells after 24 and 72 hrs by MTT assay; assay type: functional, cell-based
In short: (§1)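 ATCC human cell lines are kept in RPMI, DMEM or McCoy's 5A with 10–15% heat-inactivated FCS at 37 °C and 5% CO2. They are seeded at 1×10^4–1×10^5 cells/mL in 48-well plates and exposed to 0.5, 10, 20 or 40 µM. Viability is read by MTT (590 nm) at 24 and 72 h. Growth is expressed relative to untreated cells and IC50 is fitted, in triplicate.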

Nakaseomyces glabratus = assay: Antimicrobial activity against Candida glabrata assessed as zone of inhibition at 30 uL for 24 hrs at 30 degC by disk diffusion test; assay type: functional, organism-based
In short: (§2)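 Agar well diffusion on Mueller Hinton agar seeded with 0.1 mL broth culture (18–24 h), adjusted to 0.5 McFarland (about 1×10^8 bacteria or 1×10^6 yeast cells/mL). A 6 mm well is filled with 30 µL of compound from a fresh 1000 µg/mL DMSO stock. Plates are held at 30 °C for 24 h and inhibition zone diameter is read in mm.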

Bacillus cereus [2] = assay: Antimicrobial activity against Bacillus cereus ATCC 11778 assessed as zone of inhibition at 30 uL for 24 hrs at 30 degC by disk diffusion test; assay type: functional; in short: as §2
[3] = system: Staphylococcus epidermidis; assay: Antimicrobial activity against Staphylococcus epidermidis ATCC 12228 assessed as zone of inhibition at 30 uL for 24 hrs at 37 degC by disk diffusion test; assay type: functional, organism-based
In short: (§3)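 Compound (30 µL of a fresh 1000 µg/mL DMSO stock) goes into a 6 mm well cut in Mueller Hinton agar inoculated with 0.1 mL broth culture adjusted to 0.5 McFarland (about 1×10^8 cells/mL). Plates are incubated 24 h at 37 °C, then zone of inhibition diameter is measured in mm.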

Candida tropicalis = assay: Antimicrobial activity against Candida tropicalis assessed as zone of inhibition at 30 uL for 24 hrs at 30 degC by disk diffusion test; assay type: functional, organism-based; in short: as §2
Pseudomonas aeruginosa = assay: Antimicrobial activity against Pseudomonas aeruginosa ATCC 35032 assessed as zone of inhibition at 30 uL for 24 hrs at 37 degC by disk diffusion test; assay type: functional, organism-based; in short: as §3
Escherichia coli = assay: Antimicrobial activity against Escherichia coli ATCC 25922 assessed as zone of inhibition at 30 uL for 24 hrs at 37 degC by disk diffusion test; assay type: functional, organism-based; in short: as §3
Candida albicans = assay: Antimicrobial activity against Candida albicans ATCC 10231 assessed as zone of inhibition at 30 uL for 24 hrs at 30 degC by disk diffusion test; assay type: functional, organism-based; in short: as §2
Caco-2 [4] = assay: Antiproliferative activity against human Caco2 cells after 24 and 72 hrs by MTT assay; assay type: functional, cell-based; in short: as §1
HT-29 [5] = assay: Induction of necrosis in human HT-29 cells at 20 uM after 48 hrs by Hoechst 33258/propidium iodide staining based phase contrast microscopic analysis; assay type: functional
In short: (§4)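 Cells in 48-well plates treated with 0.5, 10, 20 or 40 µM for 24 and 48 h. Values are read at 48 h, 20 µM for test agents and 0.5 µM for controls. Staining is Hoechst 33258/propidium iodide double staining with fluorescence microscopy. Blue nuclei are viable or early-to-mid apoptotic, and pink nuclei are late apoptotic or necrotic. Apoptosis and necrosis are scored from chromatin condensation as % of cells. Cells are grown at 37 °C in 5% CO2 in RPMI, DMEM or McCoy's 5A with 10–15% heat-inactivated FCS.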

HeLa [6] = assay: Induction of necrosis in human HeLa cells at 20 uM after 48 hrs by Hoechst 33258/propidium iodide staining based phase contrast microscopic analysis; assay type: functional; in short: as §4
MCF7 [7] = assay: Antiproliferative activity against human MCF7 cells after 24 and 72 hrs by MTT assay; assay type: functional, cell-based; in short: as §1
Bacillus thuringiensis [8] = assay: Antimicrobial activity against Bacillus thuringiensis assessed as zone of inhibition at 30 uL for 24 hrs at 30 degC by disk diffusion test; assay type: functional; in short: as §2
Salmonella typhimurium = assay: Antimicrobial activity against Salmonella typhimurium ATCC 14028 assessed as zone of inhibition at 30 uL for 24 hrs at 37 degC by disk diffusion test; assay type: functional, organism-based; conditions: Salmonella enterica subsp. enterica serovar Typhimurium; in short: as §3
MCF7 [9] = assay: Induction of necrosis in human MCF7 cells at 20 uM after 48 hrs by Hoechst 33258/propidium iodide staining based phase contrast microscopic analysis; assay type: functional; in short: as §4
Bacillus cereus [10] = assay: Antimicrobial activity against Bacillus cereus ATCC 11778 for 24 hrs by microdillution method; assay type: functional; conditions: ATCC 11778, 24 h
In short: (§5)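 Broth microdilution. Compound is dissolved in DMSO (2 mg/mL) and diluted in Mueller Hinton broth as two-fold serial dilutions from 256 to 0.125 µg/mL. Bacteria are pre-grown in nutrient broth at 30 °C, and the final inoculum is about 10^6 cfu/mL. Tests are incubated 37 °C for 24 h. MIC is the lowest concentration giving complete inhibition. Streptomycin is the positive control.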

HeLa [11] = assay: Antiproliferative activity against human HeLa cells after 24 and 72 hrs by MTT assay; assay type: functional, cell-based; in short: as §1
HL-60 [12] = assay: Induction of necrosis in human HL60 cells at 20 uM after 48 hrs by Hoechst 33258/propidium iodide staining based phase contrast microscopic analysis; assay type: functional; in short: as §4
SAOS-2 [13] = assay: Induction of necrosis in human Saos2 cells at 20 uM after 48 hrs by Hoechst 33258/propidium iodide staining based […] microscopic analysis; assay type: functional; in short: as §4
HL-60 [14] = assay: Antiproliferative activity against human HL60 cells after 24 and 72 hrs by MTT assay; assay type: functional, cell-based; in short: as §1
Klebsiella pneumoniae = assay: Antimicrobial activity against Klebsiella pneumoniae ATCC 13882 assessed as zone of inhibition at 30 uL for 24 hrs at 37 degC by disk diffusion test; assay type: functional, organism-based; in short: as §3
Cyberlindnera jadinii = assay: Antimicrobial activity against Candida utilis ATCC 9950 assessed as zone of inhibition at 30 uL for 24 hrs at 30 degC by disk diffusion test; assay type: functional, organism-based; in short: as §2
Caco-2 [15] = assay: Induction of apoptosis in human Caco2 cells at 20 uM after 48 hrs by Hoechst 33258/propidium iodide staining based phase contrast microscopic analysis; assay type: functional; in short: as §4
Bacillus subtilis [16] = assay: Antimicrobial activity against Bacillus subtilis ATCC 6633 assessed as zone of inhibition at 30 uL for 24 hrs at 30 degC by disk diffusion test; assay type: functional; in short: as §2
Enterococcus faecalis = assay: Antimicrobial activity against Enterococcus faecalis ATCC 29212 assessed as zone of inhibition at 30 uL for 24 hrs at 37 degC by disk diffusion test; assay type: functional, organism-based; in short: as §3
HT-29 [17] = assay: Induction of apoptosis in human HT-29 cells at 20 uM after 48 hrs by Hoechst 33258/propidium iodide staining based phase contrast microscopic analysis; assay type: functional; in short: as §4
MCF7 [18] = assay: Induction of apoptosis in human MCF7 cells at 20 uM after 48 hrs by Hoechst 33258/propidium iodide staining based phase contrast microscopic analysis; assay type: functional; in short: as §4
Bacillus subtilis [19] = assay: Antimicrobial activity against Bacillus subtilis ATCC 6633 for 24 hrs by microdillution method; assay type: functional; conditions: ATCC 6633, 24 h; in short: as §5
Micrococcus luteus = assay: Antimicrobial activity against Micrococcus luteus ATCC 9341 assessed as zone of inhibition at 30 uL for 24 hrs at 30 degC by disk diffusion test; assay type: functional, organism-based; in short: as §2
HeLa [20] = assay: Induction of apoptosis in human HeLa cells at 20 uM after 48 hrs by Hoechst 33258/propidium iodide staining based phase contrast microscopic analysis; assay type: functional; in short: as §4
SAOS-2 [21] = assay: Induction of apoptosis in human Saos2 cells at 20 uM after 48 hrs by Hoechst 33258/propidium iodide staining based phase contrast microscopic analysis; assay type: functional; in short: as §4
Bacillus thuringiensis [22] = assay: Antimicrobial activity against Bacillus thuringiensis for 24 hrs by microdillution method; assay type: functional; in short: as §5
[23] = Antiproliferative activity against human Saos2 cells after 24 and 72 hrs by MTT assay; assay type: functional, cell-based; conditions: SAOS-2; in short: as §1
Proteus vulgaris = assay: Antimicrobial activity against Proteus vulgaris ATCC 33420 assessed as zone of inhibition at 30 uL for 24 hrs at 37 degC by disk diffusion test; assay type: functional, organism-based; in short: as §3
Staphylococcus aureus = assay: Antimicrobial activity against Staphylococcus aureus ATCC 25923 assessed as zone of inhibition at 30 uL for 24 hrs at 37 degC by disk diffusion test; assay type: functional, organism-based; in short: as §3
Caco-2 [24] = assay: Induction of necrosis in human Caco2 cells at 20 uM after 48 hrs by Hoechst 33258/propidium iodide staining based phase contrast microscopic analysis; assay type: functional; in short: as §4
HL-60 [25] = assay: Induction of apoptosis in human HL60 cells at 20 uM after 48 hrs by Hoechst 33258/propidium iodide staining based phase contrast microscopic analysis; assay type: functional; in short: as §4
Saccharomyces cerevisiae = assay: Antimicrobial activity against Saccharomyces cerevisiae ATCC 9763 assessed as zone of inhibition at 30 uL for 24 hrs at 30 degC by disk diffusion test; assay type: functional, organism-based; in short: as §2

## CC1(C)CC[C@]2(C(=O)O)CC[C@]3(C)C(=CC[C@@H]4[C@@]5(C)CC[C@H](O)[C@@](C)(/C=N/O)[C@@H]5CC[C@]43C)[C@@H]2C1
HT-29 [1]
  IC50: 10.9 µM
Nakaseomyces glabratus
  diameter of the inhibition zone (DIZ): inactive
Bacillus cereus [2]
  diameter of the inhibition zone (DIZ): 9 mm
[3]
  diameter of the inhibition zone (DIZ): inactive
Candida tropicalis
  diameter of the inhibition zone (DIZ): inactive
Pseudomonas aeruginosa
  diameter of the inhibition zone (DIZ): inactive
Escherichia coli
  diameter of the inhibition zone (DIZ): inactive
Candida albicans
  diameter of the inhibition zone (DIZ): inactive
Caco-2 [4]
  IC50: 28.1 µM
HT-29 [5]
  Activity: 0.7%
HeLa [6]
  Activity: 3%
MCF7 [7]
  IC50: 7.5 µM
Bacillus thuringiensis [8]
  diameter of the inhibition zone (DIZ): 10 mm
Salmonella typhimurium
  diameter of the inhibition zone (DIZ): inactive
MCF7 [9]
  Activity: 4%
Bacillus cereus [10]
  MIC: 128 µg/mL (≈ 264 µM)
HeLa [11]
  IC50: 8.71 µM
HL-60 [12]
  Activity: 3%
SAOS-2 [13]
  Activity: 3%
HL-60 [14]
  IC50: 3.9 µM
Klebsiella pneumoniae
  diameter of the inhibition zone (DIZ): inactive
Cyberlindnera jadinii
  diameter of the inhibition zone (DIZ): inactive
Caco-2 [15]
  Activity: 23%
Bacillus subtilis [16]
  diameter of the inhibition zone (DIZ): 11 mm
Enterococcus faecalis
  diameter of the inhibition zone (DIZ): inactive
HT-29 [17]
  Activity: 27%
MCF7 [18]
  Activity: 26%
Bacillus subtilis [19]
  MIC: 64 µg/mL (≈ 132 µM)
Micrococcus luteus
  diameter of the inhibition zone (DIZ): inactive
HeLa [20]
  Activity: 26%
SAOS-2 [21]
  Activity: 27%
Bacillus thuringiensis [22]
  MIC: 128 µg/mL (≈ 264 µM)
[23]
  IC50: 7.93 µM
Proteus vulgaris
  diameter of the inhibition zone (DIZ): inactive
Staphylococcus aureus
  diameter of the inhibition zone (DIZ): inactive
Caco-2 [24]
  Activity: 3%
HL-60 [25]
  Activity: 30%
Saccharomyces cerevisiae
  diameter of the inhibition zone (DIZ): inactive
